# Screening data deposited in PubChem by several laboratories.
# Hits are enriched below; roughly 2% of the tested compounds scored in any of these assays.
# PLC-beta3 inh: PLC-beta3 (human) inhibition, primary screen | Q01970 | Purified PLC-beta3, fluorogenic substrate, fluorescence | inhibition, % at 12.2 µM | hit rate 0.18% among 370,000 | AID 720704; in the data active means inhibition above about 11%;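 further: 0% = median of compound wells on plate and 100% = full blocker control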
# IMP-1 inh-1: blocks Pseudomonas aeruginosa IMP-1 metallo-beta-lactamase; purified IMP-1, nitrocefin hydrolysis, epi-absorbance fluorescence; inhibition, % at 5.6 µM; AID 1556; hit rate 0.45% among 290,000;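 active means inhibition above the mean plus 3 SD of all compounds in the same screening run, cut at about 4.5% in these data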;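 further: 0% = IMP-1 with DMSO and 100% = DMSO wells lacking enzyme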
#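 System: Purified recombinant IMP-1 metallo-beta-lactamase enzyme | Measured by: Fluorescence quenching readout, ex 480/em 530 nm | Replication: Singlicate | Incubation: 15 min preincubation plus 25 min reaction at 25 °C | Evaluation: Percent inhibition from optical density relative to buffer-blank wells | Benchmarks: DMSO with and without IMP-1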
# PvdQ acylase: P. aeruginosa PvdQ acylase inhibition | purified PvdQ acylase, fluorescence plate reader | hit rate 0.063% among 340,000 | inhibition, % at 10 µM; in the data active means inhibition above about 30%, passing the limit was not always enough;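 further: 0% = vehicle neutral wells and 100% = reference inhibitor wells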
# PLC-gamma1 inh: inhibitors of human phospholipase C gamma1 | inhibition, % at 12.2 µM | AID 720700 | P19174 | purified PLC-gamma1, fluorogenic substrate, fluorescence | hit rate 0.84% among 370,000; in the data active means inhibition above about 9.5%
# VIM-2 inhibitor: blocks Pseudomonas aeruginosa VIM-2 metallo-beta-lactamase; hit rate 0.89% among 290,000; AID 1527; inhibition, % at 5.6 µM; purified VIM-2, nitrocefin hydrolysis, epi-absorbance fluorescence;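 active means inhibition above the mean of all tested compounds plus 3 SD, cutoff set per screening run, cut at about 7.5% in these data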;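 further: red hydrolysis product quenches plate fluorescence so inhibitors raise well fluorescence; 0% = enzyme with DMSO and 100% = DMSO without enzyme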
# IMP-1 inh-2: IMP-1 inhibition, counter-screen for VIM-2 inhibitors. 1,300 tested, under 10 active. inhibition, % at 5.6 µM. shares compounds with VIM-2 inhibitor. purified IMP-1, nitrocefin hydrolysis, epi-absorbance fluorescence; call rule not given here;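 further: 0% = enzyme with vehicle and 100% = vehicle without enzyme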
# VIM-2 FRET inh: inhibits VIM-2 in FRET assay to exclude epi-absorbance artifacts. shares compounds with VIM-2 inhibitor. purified VIM-2, CCF2 FRET substrate hydrolysis. inhibition, % at 5.6 µM. hit rate 23% among 1,300. AID 1857;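 active means inhibition above the mean of all tested compounds plus 3 SD, cut at about 19% in these data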;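 further: 0% = VIM-2 plus DMSO and 100% = no enzyme wells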
# TEM-1 inh: selectivity counter-screen for VIM-2 inhibitors: E. coli TEM-1 inhibitors. shares compounds with VIM-2 inhibitor. Purified TEM-1, nitrocefin hydrolysis, epi-absorbance fluorescence. inhibition, % at 5.6 µM. hit rate 3% among 1,300. AID 1866;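 active means inhibition above that campaign's mean inhibition plus 3 SD, cut at about 0.46% in these data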;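 further: 0% = TEM-1 with DMSO and 100% = TEM-1 with 100 µM potassium clavulanate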
# VIM-2 inh conf: confirmation of P. aeruginosa VIM-2 metallo-beta-lactamase inhibitors | shares compounds with VIM-2 inhibitor | purified VIM-2, nitrocefin hydrolysis, epi-absorbance | inhibition, % at 5.6 µM | hit rate 96% among 1,300;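 active means inhibition of the VIM-2 beta-lactamase enzyme above about 11% from the earlier first-round screen, limit read from the data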;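 further: 0% = VIM-2 with DMSO and 100% = buffer wells without enzyme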
# The depositor's hits bear a star; i = inactive; nt = no result shown.
SMILES,PLC-beta3 inh,IMP-1 inh-1,PvdQ acylase,PLC-gamma1 inh,VIM-2 inhibitor,IMP-1 inh-2,VIM-2 FRET inh,TEM-1 inh,VIM-2 inh conf
O=C(CCS(=O)(=O)c1ccccc1)Nc1cc(Cl)ccc1F,1.8,nt,nt,3.8,nt,nt,nt,nt,nt
C=CCn1c(=N)c(C(=O)NCCCOC)cc2c(=O)n3cccc(C)c3nc21,i,-0.3,-44.6,i,25.5*,-4.4,-87.8,-8.2,29.4*
Cc1c(OCC(=O)NCCCN2CCOCC2)ccc2c3c(c(=O)oc12)CCCC3,-18.8,-2.0,-5.3,-7.7,12.5*,-2.8,-5.7,-8.2,21.7*
CN1C(=O)C(=C2CCCCCC2)SC1=S,5.2,-3.3,-5.6,1.4,-2.1,nt,nt,nt,nt
CCOc1cccc(-c2nn3c(-c4cccc(C)c4)nnc3s2)c1,3.8,nt,nt,-2.9,nt,nt,nt,nt,nt
COc1ccc(CC2CCN(c3ncnc4sccc34)CC2)cc1,-7.3,nt,nt,-1.2,nt,nt,nt,nt,nt
COC(=O)c1c(-c2ccncc2)csc1NC(=O)c1ccoc1C,-4.3,-1.1,-1.1,-2.5,50.2*,-2.8,-5.0,-5.5,73.9*
O=C(O)c1cccc(NC(=S)N/N=C/c2ccccc2OCc2cccc(Br)c2)c1,-24.6,-3.9,-7.1,-21.4,73.9*,-3.0,65.4*,-8.6,39.8*
CCOC(=O)CN1C(=O)c2ccccc2C1=O,2.5,-6.0,-11.2,-0.5,-1.4,nt,nt,nt,nt
CCCN1CCN(C(=O)C(C)n2nc(C)c3sc4ccccc4c3c2=O)CC1 (centres undefined),-9.9,-2.6,-16.7,-0.8,28.6*,-2.4,-3.6,-4.7,36.4*
CN(Cc1ccccc1)CC(O)COc1ccc(CNCc2nccn2C)cc1 (centres undefined),-0.9,-4.2,-9.1,1.0,12.5*,-4.1,-6.2,-3.8,13.6*
CCCC(=O)OC12CCCN(C1)/C(=C/c1cccc(N(C)C)c1)C2 (centres undefined),-17.7,nt,nt,-10.8,nt,nt,nt,nt,nt
CCc1cc(C(=O)OC)c(NC(=O)c2ccoc2C)s1,-15.7,-3.5,-0.5,-5.8,0.2,nt,nt,nt,nt
Cc1nn(-c2ccccc2)c2sc(C(=O)N3CCN(C(c4ccccc4)c4ccc(Cl)cc4)CC3)cc12 (centres undefined),-0.1,nt,nt,-1.6,nt,nt,nt,nt,nt
Cc1cc(C)cc(C(=O)NCC(=O)OCC(=O)N2c3ccccc3NC(=O)C2(C)C)c1,2.1,0.8,-5.8,2.3,-1.8,nt,nt,nt,nt
COC(=O)c1c(NC(=O)c2ccccc2F)sc(C(=O)N2CCOCC2)c1C,-43.7,-2.2,-10.6,-27.5,13.3*,-3.0,0.9,-6.5,19.7*
Cc1nc(NCCCn2ccnc2)c2ccccc2n1,-3.2,-1.5,-1.6,-1.9,19.9*,-3.7,-1.2,-6.1,35.4*
CCOC(=O)N1CCN(CCC(=O)Nc2ccc(OC)cc2)CC1,-0.5,-5.1,-12.9,-1.4,-3.7,nt,nt,nt,nt
Cc1nc2cc(-c3ccc(Cl)cc3)nn2c(NCCN(C)C)c1C,-30.3,-2.8,0.0,-27.3,18.6*,-1.7,-3.5,-7.0,44.4*
O=C(O)c1ccc(-n2nnnc2SCc2cccc(Br)c2)cc1,-2.9,-1.6,-8.8,1.0,-0.1,nt,nt,nt,nt
O=C(NN=Cc1ccccc1O)C(=O)Nc1ccc(F)cc1,-32.9,nt,nt,-19.2,nt,nt,nt,nt,nt
CC1CC(C)CN(c2ccc([N+](=O)[O-])cc2-c2nn[nH]n2)C1 (centres undefined),-0.1,-3.7,13.9,-3.4,32.7*,-1.4,61.1*,2.3*,44.6*
O=C(O)c1ncsc1-c1ccccc1,-21.1,-2.6,-10.2,1.6,13.4*,-2.3,23.9*,-0.8,16.1*
CC1(C)CC(=O)N(CC(=O)N2CCN(c3cccc(C(F)(F)F)c3)CC2)c2ccccc2S1(=O)=O,-0.6,nt,nt,4.1,nt,nt,nt,nt,nt
Cc1ccccc1C(=O)n1ccc2ccc(-c3ccc4ccn(Cc5ccc(C#N)cc5)c4c3)cc21,-32.3,nt,nt,-15.9,nt,nt,nt,nt,nt
